From PubChem BioAssay
PvdQ inh – P. aeruginosa PvdQ acylase inhibitors, primary screen, biochemical, fluorescence, plate reader and imaging, single point; inhibition, % at 10 µM; actives 0.063% (n = 340,000); purified PvdQ acylase; PvdQ acylase [Pseudomonas aeruginosa LESB58]; in the data active means inhibition above about 30%, passing the limit was not always enough;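 further: 0% = vehicle neutral wells and 100% = reference inhibitor wells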
CHOP UPR activ – activators of apoptotic CHOP UPR arm, primary screen, cell-based, CHO-CHOP luciferase reporter, luminescence, uHTS; activation, % at 10 µM; AID 449763, 2010; actives 0.34% (n = 330,000); UPR activation; percent of tunicamycin response over DMSO baseline;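 active means at 10 µM dose, activation of 40% or more, normalized to positive control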;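 further: 100% = tunicamycin at 10 µg/mL and 0% = DMSO alone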
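Assay system: CHO cells with stable CHOP pathway luciferase reporter; Buffer or medium: F12 plus 10% serum; Times: 16-18 h cell attachment, then 6 h compound exposure, 37 °C; Signal: luciferase luminescence; Read-out basis: percent activation relative to tunicamycin control; Control set: tunicamycin high control, DMSO low control.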
CHOP inhibitor – inhibitors of CHOP promoter induction, primary screen, cell-based, unfolded protein response, luciferase reporter | CHO-K1 CHOP-promoter luciferase, tunicamycin-induced, 15-18 h | inhibition, % at 10 µM | actives 3.8% (n = 220,000);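 active means compounds that reduced the stress-induced luciferase reporter signal by more than about 70% of percent inhibition, limit read from the data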;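 further: 0% = tunicamycin plus vehicle and 100% = wells without tunicamycin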
XBP1 UPR activ – activators of adaptive XBP1 UPR arm, primary screen, cell-based, CHO-XBP1 luciferase reporter, luminescence, uHTS; actives 0.33% (n = 330,000); IRE1-XBP1 UPR activation; percent of tunicamycin response, DMSO as zero; activation, % at 20 µM;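 active means versus positive control, 20 µM dose yields 30% or more activation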;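 further: 100% = tunicamycin at 10 µg/mL and 0% = DMSO only wells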
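Signal: luciferase luminescence; Assay system: CHO-XBP1 luciferase reporter cells; Amount: one thousand reporter cells per well; Dosing: 20 µM single concentration, DMSO 1%; Benchmarks: high control tunicamycin 10 µg/mL final, low control DMSO vehicle only; Schedule: 6 h compound exposure at 37 °C, 5% CO2; Evaluation: percent activation relative to tunicamycin reference.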
Numbers without * were called inactive; x = no result shown. Many of the other results were omitted from the sample, so hits are more common in it than they were.

SMILES	PvdQ inh	CHOP UPR activ	CHOP inhibitor	XBP1 UPR activ
Cc1ccc(-c2nc3n(n2)Cc2ccccc2-3)cc1	-10.6	-5.2	25.4	-2.2
O=C(Nc1ccc2c(c1)C(=O)N(CC1CCCO1)C2=O)c1cccc(Br)c1 (stereo not given)	-8.3	2.6	73.3*	1.7
CCN(CC(=O)Nc1cc(Cl)ccc1C)C(=O)c1cc([N+](=O)[O-])ccc1N1CCOCC1	-6.9	-1.0	x	-3.7
COc1ccc(OCC(=O)N2CCN(c3nnc(-c4ccc(C)cc4)c4ccccc34)CC2)cc1	-16.0	4.7	23.2	-4.7
Cc1ccc(O)c(NC(=S)NC(=O)C(C)C)c1	-4.4	1.0	-8.5	-0.7
CSc1ccc(S(=O)(=O)NC2CCCCCC2)cc1	-10.1	-1.0	78.0*	-4.7
Cc1cccc(N=C2NN=C(c3ccc4c(c3)OCCO4)CS2)c1	-5.9	1.6	40.4	-5.6
Cc1ccc(C2OCC3(CO2)COC(c2ccc(C)cc2)OC3)cc1 (stereo not given)	-6.1	-2.2	80.5*	-1.7
CCc1ccc(N(C(=O)c2snc(C(N)=O)c2N)C(C(=O)NCCC(C)C)c2c[nH]c3ccccc23)cc1 (stereo not given)	-6.2	10.2	86.5*	-2.9
COc1ccc(-c2cc3nc(C)c(CCC(=O)NCc4ccco4)c(C)n3n2)c(OC)c1	-12.8	1.1	15.0	-1.0
CC1CCc2ccc(F)cc2N1S(=O)(=O)c1cccs1 (stereo not given)	-6.3	-1.1	82.9*	0.4
COC(=O)C1=C(C)NC(C)=C(C(=O)OC)C1c1ccc2ccccc2n1	11.2	0.6	-4.7	-2.0
Cc1ccc(-c2nnc(SCc3ccccc3F)o2)cc1	-1.6	1.2	74.9*	-0.8
Cn1c(SCC(=O)NNC(=O)Nc2ccc(Cl)cc2)nnc1-c1ccccc1	x	2.5	-1.4	-1.7
CN(CC(=O)Nc1c(Cl)cccc1Cl)C(=O)CCC1CCCC1	-17.7	1.3	x	-7.2
CC(=NCC1CCNCC1)C1=C(O)CC(C)(C)CC1=O	-8.8	-3.0	78.1*	-3.5
CC1CCC2C(C1)c1sc(=O)[nH]c1SC2(C)C (stereo not given)	-12.5	1.3	82.6*	-0.3
O=C(N/N=C/C(Br)=C/c1ccccc1)NC1CCCCC1	-13.0	3.1	13.6	2.4
COc1cccc(-n2c(C)nc3c(cnn3-c3ccc(Cl)cc3)c2=O)c1	-11.8	3.0	52.7	5.2
COC(=O)c1ccc(NCCc2csc(-c3ccc(C)cc3)n2)c([N+](=O)[O-])c1	11.2	-1.6	1.8	-1.3
O=C(CCc1nnc(CCCCc2ccccc2)o1)N1CCCC(O)C1 (stereo not given)	-4.7	2.4	1.1	-2.5
CC1(C)N=C(SCC(=O)Nc2ccc(Cl)cc2)C(c2ccccc2)=N1	-10.5	-0.2	78.4*	0.8
Cc1cc(C(=O)OC(C(=O)Nc2cccc(C(F)(F)F)c2)c2ccccc2)c(C)o1 (stereo not given)	-2.6	1.0	82.7*	-1.8
O=C(COc1ccc(Cl)cc1Cl)N/N=C/CCc1ccccc1	-11.6	0.4	75.2*	0.2
Cc1ccc(-c2onc3ccc(Cl)cc23)cc1	21.5	0.9	64.1	-1.1
SMILES	PvdQ inh	CHOP UPR activ	CHOP inhibitor	XBP1 UPR activ
C#CCOCCOCCOCCNc1nc(N2CCN(C(=O)CCCCCCCCCCNC(=O)[C@H](CCCCN)n3cc(C)nn3)CC2)nc(N2CCN(C(=O)CCCCCCCCCCNC(=O)[C@H](CCCN=C(N)N)n3cc(C[C@@H](C)CC)nn3)CC2)n1	x	-0.6	x	8.1
CC(C)C1N(C(=O)N(C)C)CCN1S(=O)(=O)c1ccccc1 (stereo not given)	-1.7	0.8	x	-4.0
CCC(C(=O)Nc1ccccc1OC)n1c(C(=O)OC)cc2ccsc21 (stereo not given)	-9.9	-2.1	81.2*	-6.4
O=C(NCCN1CCN(c2ccccc2F)CC1)c1cccn2c(=O)c3ccccc3nc12	-7.7	1.8	76.1*	4.8
COC(=O)c1ccc2c(=O)n(CC3CCCO3)c(SCC(=O)Nc3ccccc3OC)nc2c1 (stereo not given)	-6.8	3.0	11.9	13.5
COc1ccc(CNC(=O)C(NC(C)=O)C(=O)Nc2ccc(C(C)C)cc2)cc1 (stereo not given)	8.0	0.1	-6.3	0.3
CC(C)Cn1c(N)c(-c2nc(C(C)C)c(C(=O)c3ccccc3F)s2)c(=O)n(C)c1=O	x	1.7	5.6	7.2
CCN(CC)S(=O)(=O)c1ccc(Cl)c(NC(=O)c2cc(Cl)cc(Cl)c2)c1	-19.4	8.0	89.4*	3.2
O=[N+]([O-])c1cccc(-c2cn3nc(-c4ccccc4)c(-c4ccccc4)nc3n2)c1	-18.7	2.6	0.4	1.8
COC(=O)Cn1cc(/C=N/NC(=O)COc2cccc3cccnc23)c2ccccc21	7.7	-1.2	30.7	2.8
CC(=O)c1ccc(-n2nnnc2SCC(=O)Nc2sc(C)c(C)c2C#N)cc1	-8.5	2.2	80.7*	1.7
CCCOc1ccc(/C=C/C(=O)Nc2ccc([N+](=O)[O-])cc2)cc1	0.8	-1.1	95.4*	-0.5
CN(/N=C/c1cc(Br)cc(Br)c1O)c1cccc(C(F)(F)F)n1	8.0	1.4	x	1.7
Cc1nn(C)c(C)c1NC(=O)CSc1nc(-c2ccccc2Cl)nc2c1cnn2-c1ccccc1	-10.8	0.3	18.6	-0.7
CSC1=NCCN1C(=O)c1c(-c2ccccc2Cl)noc1C	-8.1	2.7	89.0*	-2.0
CC(C)CN1C(=O)/C(=C(/C#N)C(=O)NC2CCCCC2)c2ccccc21	-10.9	-1.8	92.0*	-3.1
O/N=C/c1ccccc1OCc1ccc(Cl)cc1	-4.6	5.9	76.5*	2.0
COc1ccc(Cn2c(=O)[nH]c3cc(C(=O)N4CCN(c5ccccc5OC)CC4)ccc3c2=O)cc1	-4.9	5.2	x	-4.7
CCOc1ccc(N(CC(=O)Nc2cccc(F)c2)S(=O)(=O)c2c(C)noc2C)cc1	-17.3	-2.6	71.5*	-5.7
Cc1ccc(/C=N/Nc2ccnc3cc(Cl)ccc23)c(C)c1	-13.6	25.6	104.8*	22.1
COc1ccccc1Nc1nc(NCc2ccco2)c2ccccc2n1	x	3.2	11.9	1.3
Cc1cc(C)nc(CCNC(=O)c2cc(COc3c(C)cccc3C)on2)n1	-20.4	3.7	x	-2.3
CCOC(=O)C1CCCN(C(=O)Cn2sc3nc(C)cc(C)c3c2=O)C1 (stereo not given)	-0.1	16.8	109.3*	-3.2
COc1cccc(CNC(=O)CCS(=O)(=O)c2ccc3c(c2)CC(C)N3C(=O)C2CC2)c1 (stereo not given)	-16.9	2.2	x	-3.3
CCCN(CCC)CCNC(=O)C1c2ccccc2C(=O)N(CCOC)C1c1ccc(F)cc1 (stereo not given)	-3.4	1.2	1.3	0.1
SMILES	PvdQ inh	CHOP UPR activ	CHOP inhibitor	XBP1 UPR activ
COc1ccc(Cn2c(O)c(C=Nc3ccccc3)c3ccccc3c2=O)cc1	-12.2	-0.5	40.4	0.9
O=C(CCC1CCCCC1)Nc1ccccc1O	-3.9	3.1	73.1*	4.5
CCOC(=O)CC(=O)COc1nc2cc3c(nc2o1)CCCC3	11.7	2.2	x	-0.9
COc1ccc(NS(=O)(=O)c2cccc(C(=O)NNC(=O)NCCCl)c2)cc1	-0.8	-0.6	7.3	-3.4
Cc1ccccc1N(C(=O)CS(=O)CC(=O)Nc1ccc(F)cc1)C(C)C(=O)NC(C)(C)C (stereo not given)	-1.9	-1.3	x	3.3
COc1ccc(OC)c(Nc2nc3nonc3nc2N2CCCC(C)C2)c1 (stereo not given)	5.1	0.0	77.3*	2.5
